The source of these data is ChEMBL document CHEMBL1122218, “Phosphonate analogues of pyridoxal phosphate with shortened side chains” (J Med Chem, 1983).

The series can be described thus: Apparent acid dissociation constant (pK) was determined. It is filed as ADME. Conditions: for pKa: read-out: pK. The method, boiled down: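 Analogue bound to apo-aspartate aminotransferase (complex formed at pH 8.3) was titrated toward lower pH by adding 2 M acetate buffer, pH 5.4. Absorption spectra were followed for the shift of the bound-coenzyme band to 420 nm, and the pK was estimated from the pH dependence of that spectral change.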

“And” between values parts separate entries of the source, which are not always exact repeats. Identical values can stand only once.

Take `CCOP(=O)(Cc1cnc(C)c(O)c1C=O)OCC`: the pK was 3.03 and 7.

As for `Cc1cnc(C)c(O)c1C=O`, the pK was 8.05 and the pKa amounted to 4.15.

`CCOP(=O)(Cc1cnc(C)c(O)c1CO)OCC`: the pK worked out at 8.59 and the pKa is 4.53.

Consider `CCOP(=O)(O)Cc1cnc(C)c(O)c1C=O`, for which the pK was 3.91 and 8.21.

As for `Cc1ncc(COP(=O)(O)O)c(C=O)c1O` [PYRIDOXAL PHOSPHATE ANHYDROUS], the pK is 3.62 and 6.1 and 8.33.

As to `Cc1ncc(CP(=O)(O)O)c(C=O)c1O`, the pK is 4.07 and 6.76 and 9.2.
